According to ChEMBL document CHEMBL1148140, “Isolation of streptonigrin and its novel derivative from Micromonospora as inducing agents of p53-dependent cell apoptosis” (J Nat Prod, 2002):
The source made the active and inactive calls. The rule behind the calls is not given here.

Assays:
SH-SY5Y [1] = assay: Cytotoxicity against human wild type SH-SY5Y cells upto 100 uM; type: functional, cell-based
Procedure, shortened: (§1)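 Viability by MTS tetrazolium reduction. Neuroblastoma SH-SY5Y and SH-SY5Y-5.6 lines (HA-tagged 91-aa mini p53) were seeded the day before at 10⁵ cells/mL in RPMI with hygromycin 0.1 mg/mL. Exposure was 24 h; MTS was added at hour 20 (final 0.04 mg/well) for 4 h at 37 °C. Dose-response was run on reproducible hits.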

SH-SY5Y [2] = assay: Cytotoxicity against human SH-SY5Y cells overexpressing dominant negative mutant of p53 upto 100 uM; type: functional, cell-based; procedure, shortened: as §1
SH-SY5Y [3] = assay: Selectivity ratio of IC50 for human SH-SY5Y cells overexpressing dominant negative mutant of p53 to IC50 for human wild type SH-SY5Y cells; type: functional
SH-SY5Y [4] = assay: Induction of apoptosis in human SH-SY5Y cells assessed as DNA ladder activity; type: functional, cell-based
SH-SY5Y [5] = assay: Cytotoxicity against human wild type SH-SY5Y cells; type: functional, cell-based; procedure, shortened: as §1
SH-SY5Y [6] = assay: Induction of apoptosis in human SH-SY5Y cells assessed as nuclear accumulation of p53; type: functional, cell-based
SH-SY5Y [7] = assay: Cytotoxicity against human SH-SY5Y cells overexpressing dominant negative mutant of p53; type: functional, cell-based; procedure, shortened: as §1

In the case of CC(C)/C=c1\[nH]c(=O)/c(=C/c2ccccc2)[nH]c1=O, the Activity (SH-SY5Y [1]) is reported as “inactive” and the Activity (SH-SY5Y [2]) is reported as “inactive”.
For COC1=C(N)C(=O)c2nc(-c3nc(C(=O)O)c(C)c(-c4ccc(OC)c(OC)c4O)c3N)ccc2C1=O [STREPTONIGRIN], the “Ratio IC50” value (SH-SY5Y [3]) was 92, the Activity (SH-SY5Y [4]) was “Active” and the IC50 (SH-SY5Y [5]) was 0.05 µM. For the same compound, the Activity (SH-SY5Y [6]) was “Active” and the IC50 (SH-SY5Y [7]) was 4.6 µM.
With CC(C)/C=c1\c(=O)[nH]/c(=C\c2ccccc2)c(=O)n1C the Activity (SH-SY5Y [1]) was “inactive” and the Activity (SH-SY5Y [2]) was “inactive”.
Compound C[C@H]1CNCCN1S(=O)(=O)c1cccc2cnccc12 has an IC50 (SH-SY5Y [5]) of 40 µM and an IC50 (SH-SY5Y [7]) of 80 µM.
For COC1=C(NC(C)C(C)=O)C(=O)c2nc(-c3nc(C(=O)O)c(C)c(-c4ccc(OC)c(OC)c4O)c3N)ccc2C1=O (stereo not drawn), the IC50 (SH-SY5Y [5]) was 0.9 µM and the IC50 (SH-SY5Y [7]) was 75 µM.
